Source: EPA's CvTdb concentration-time database

Columns and labels:
Rat [1] = assay: concentration in plasma after dosing; conditions: 1848 h; dosed: Perfluorooctane Sulfonate; 2 mg/kg; oral; Female; Harlan Sprague Dawley
Rat [2] = assay: concentration in kidney after dosing; conditions: 1848 h; dosed: Perfluorooctane Sulfonate; 2 mg/kg; oral; Female; Harlan Sprague Dawley
Rat [3] = assay: concentration in plasma after dosing; conditions: dosed: Perfluorooctane Sulfonate, 2 mg/kg, oral, Female, Harlan Sprague Dawley
Rat [4] = assay: concentration in brain after dosing; conditions: 6 h; dosed: Perfluorooctane Sulfonate; 20 mg/kg; oral; Male; Harlan Sprague Dawley
Rat [5] = assay: concentration in plasma after dosing; conditions: dosed: Perfluorooctane Sulfonate, 2 mg/kg, oral, Female, Harlan Sprague Dawley; remark: listed apart in the source
Rat [6] = assay: concentration in plasma after dosing; conditions: 24 h; dosed: Perfluorooctane Sulfonate; 2 mg/kg; oral; Female; Harlan Sprague Dawley
Rat [7] = assay: concentration in kidney after dosing; conditions: 864 h; dosed: Perfluorooctane Sulfonate; 20 mg/kg; oral; Female; F344
Rat [8] = assay: concentration in plasma after dosing; conditions: 3360 h; dosed: Perfluorooctane Sulfonate; 2 mg/kg; oral; Female; Harlan Sprague Dawley
Rat [9] = assay: concentration in plasma after dosing; conditions: dosed: Perfluorooctane Sulfonate, 2 mg/kg, iv, Female, F344
Rat [10] = assay: concentration in plasma after dosing; conditions: dosed: Perfluorooctane Sulfonate, 2 mg/kg, iv, Male, F344
Rat [11] = assay: concentration in plasma after dosing; conditions: 2 h; dosed: Gemfibrozil; 50 mg/kg; oral; Male; Sprague-Dawley
Rat [12] = assay: concentration in plasma after dosing; conditions: 1 h; dosed: Gemfibrozil; 100 mg/kg; oral; Male; Sprague-Dawley
Rat [13] = assay: concentration in plasma after dosing; conditions: 0.5 h; dosed: Gemfibrozil; 4.29 mg/kg; oral; Male; Sprague-Dawley
Rat [14] = assay: concentration in plasma after dosing; conditions: 24 h; dosed: Gemfibrozil; 100 mg/kg; oral; Male; Sprague-Dawley
Rat [15] = assay: concentration in liver after dosing; conditions: 1 h; dosed: Perfluorohexanoic Acid; 80 mg/kg; oral; Male; Harlan Sprague Dawley
Rat [16] = assay: concentration in kidney after dosing; conditions: 6 h; dosed: Perfluorohexanoic Acid; 80 mg/kg; oral; Female; Harlan Sprague Dawley
Rat [17] = assay: concentration in plasma after dosing; conditions: dosed: Perfluorohexanoic Acid, 40 mg/kg, iv, Male, F344
Rat [18] = assay: concentration in brain after dosing; conditions: 0.5 h; dosed: Perfluorohexanoic Acid; 80 mg/kg; oral; Male; Harlan Sprague Dawley
Rat [19] = assay: concentration in brain after dosing; conditions: 1 h; dosed: Perfluorohexanoic Acid; 80 mg/kg; oral; Female; Harlan Sprague Dawley
Rat [20] = assay: concentration in liver after dosing; conditions: 3 h; dosed: Perfluorohexanoic Acid; 80 mg/kg; oral; Female; Harlan Sprague Dawley
human = assay: concentration in blood after dosing; conditions: dosed: trichloroethylene, 100 ppm, inhalation, duration: 4 hr, person
Outline: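 Sampling and analytical methods are those of each source and frequently went unreported. The concentration-versus-time and amount-versus-time points were compiled from published in vivo toxicokinetic studies and two structured collections. Most were digitised from plot screenshots with WebPlotDigitizer, with others copied from tables, in the reported units.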

Rat [21] = assay: concentration in brain after dosing; conditions: 3 h; dosed: Fluorotelomer alcohol 8+2; 80 mg/kg; oral; Female; Harlan Sprague Dawley
Rat [22] = assay: concentration in plasma after dosing; conditions: dosed: 678-39-7, 40 mg/kg, iv, Female, Harlan Sprague-Dawley
Rat [23] = assay: concentration in liver after dosing; conditions: 6 h; dosed: Fluorotelomer alcohol 8+2; 80 mg/kg; oral; Female; Harlan Sprague Dawley
Rat [24] = assay: concentration in liver after dosing; conditions: 6 h; dosed: Fluorotelomer alcohol 8+2; 24 mg/kg; oral; Male; Harlan Sprague Dawley
Rat [25] = assay: concentration in plasma after dosing; conditions: dosed: 678-39-7, 12 mg/kg, iv, Male, F344
Rat [26] = assay: concentration in plasma after dosing; conditions: dosed: 678-39-7, 40 mg/kg, iv, Male, F344
Rat [27] = assay: concentration in kidney after dosing; conditions: 6 h; dosed: Fluorotelomer alcohol 8+2; 24 mg/kg; oral; Male; Harlan Sprague Dawley
Rat [28] = assay: concentration in plasma after dosing; conditions: 0.75 h; dosed: 2-Methyltetrahydrofuran; 40 mg/kg; iv; Male; Harlan Sprague Dawley
Rat [29] = assay: concentration in brain after dosing; conditions: 1.5 h; dosed: 2-Methyltetrahydrofuran; 40 mg/kg; iv; Male; Harlan Sprague Dawley
Rat [30] = assay: concentration in brain after dosing; conditions: 0.2 h; dosed: 2-Methyltetrahydrofuran; 40 mg/kg; iv; Male; Harlan Sprague Dawley
Rat [31] = assay: concentration in brain after dosing; conditions: 4 h; dosed: 2-Methyltetrahydrofuran; 40 mg/kg; iv; Male; Harlan Sprague Dawley
Rat [32] = assay: concentration in brain after dosing; conditions: 7 min; dosed: 2-Methyltetrahydrofuran; 40 mg/kg; iv; Male; Harlan Sprague Dawley
Rat [33] = assay: concentration in plasma after dosing; conditions: 1.5 h; dosed: 2-Methyltetrahydrofuran; 40 mg/kg; iv; Male; Harlan Sprague Dawley

O=S(=O)([O-])C(F)(F)C(F)(F)C(F)(F)C(F)(F)C(F)(F)C(F)(F)C(F)(F)C(F)(F)F [Perfluorooctane Sulfonate]
Conditions | concentration in brain [ng/g] | concentration in kidney [ng/g] | concentration in plasma [ng/mL]
Rat [1] | – | – | 966
Rat [2] | – | 2040 | –
Rat [4] | 4440 | – | –
Rat [6] | – | – | 5650
Rat [7] | – | 38400 | –
Rat [8] | – | – | 144

Conditions | concentration in plasma [ng/mL]
Rat [3], 5 min | 38.2
Rat [3], 12 h | 7740
Rat [3], 1200 h | 892
Rat [5], 12 h | 6280
Rat [5], 528 h | 2270
Rat [9], 1 h | 4870
Rat [9], 528 h | 2180
Rat [10], 6 h | 4220
Rat [10], 864 h | 1290
Rat [10], 3216 h | 359

Cc1ccc(C)c(OCCCC(C)(C)C(=O)O)c1 [Gemfibrozil]
Conditions | concentration in plasma [ng/mL]
Rat [11] | 1970
Rat [12] | 57500
Rat [13] | 570
Rat [14] | 1050

O=C(O)C(F)(F)C(F)(F)C(F)(F)C(F)(F)C(F)(F)F [Perfluorohexanoic Acid]
Conditions | concentration in brain [ng/g] | concentration in kidney [ng/g] | concentration in liver [ng/g]
Rat [15] | – | – | 83600
Rat [16] | – | 9420 | –
Rat [18] | 2590 | – | –
Rat [19] | 1270 | – | –
Rat [20] | – | – | 8200

Rat [17]
Conditions | concentration in plasma [ng/mL]
0.5 h | 14500
12 h | 35.7

ClC=C(Cl)Cl [trichloroethylene]
human
Conditions | concentration in blood [nM]
0 h | 13000
0.17 h | 4900
0.5 h | 3280
1 h | 2200
1.5 h | 1680
2 h | 1340
3 h | 1070
4 h | 865
6 h | 583
8 h | 392
10 h | 259

O=C(O)CCC(F)(F)C(F)(F)C(F)(F)C(F)(F)C(F)(F)C(F)(F)C(F)(F)F [Fluorotelomer acid 7+3]
Conditions | concentration in brain [ng/g] | concentration in kidney [ng/g] | concentration in liver [ng/g]
Rat [21] | 1580 | – | –
Rat [23] | – | – | 9210
Rat [24] | – | – | 1500
Rat [27] | – | 1250 | –

Conditions | concentration in plasma [ng/mL]
Rat [22], 0.75 h | 929
Rat [22], 12 h | 368
Rat [25], 0.5 h | 167
Rat [25], 9 h | 164
Rat [26], 3 h | 3090
Rat [26], 5 min | 25.4

CC1CCCO1 (centres undefined) [2-Methyltetrahydrofuran]
Conditions | concentration in brain [ng/mL] | concentration in plasma [ng/mL]
Rat [28] | – | 29200
Rat [29] | 2800 | –
Rat [30] | 24900 | –
Rat [31] | 184 | –
Rat [32] | 25400 | –
Rat [33] | – | 14500
